# NOD2-RIPK2 inh – inhibitors of human NOD2-RIPK2 interaction; 0.38% of 360,000 active; O43353; CHO BLA complementation NOD2-RIPK2, CCF4 ratio; inhibition, % at 4.98 µM; in the data active means inhibition above about 21%;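 further: 0% = vehicle only and 100% = reference blocker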
# Target sequence (O43353 whole entry, looked up): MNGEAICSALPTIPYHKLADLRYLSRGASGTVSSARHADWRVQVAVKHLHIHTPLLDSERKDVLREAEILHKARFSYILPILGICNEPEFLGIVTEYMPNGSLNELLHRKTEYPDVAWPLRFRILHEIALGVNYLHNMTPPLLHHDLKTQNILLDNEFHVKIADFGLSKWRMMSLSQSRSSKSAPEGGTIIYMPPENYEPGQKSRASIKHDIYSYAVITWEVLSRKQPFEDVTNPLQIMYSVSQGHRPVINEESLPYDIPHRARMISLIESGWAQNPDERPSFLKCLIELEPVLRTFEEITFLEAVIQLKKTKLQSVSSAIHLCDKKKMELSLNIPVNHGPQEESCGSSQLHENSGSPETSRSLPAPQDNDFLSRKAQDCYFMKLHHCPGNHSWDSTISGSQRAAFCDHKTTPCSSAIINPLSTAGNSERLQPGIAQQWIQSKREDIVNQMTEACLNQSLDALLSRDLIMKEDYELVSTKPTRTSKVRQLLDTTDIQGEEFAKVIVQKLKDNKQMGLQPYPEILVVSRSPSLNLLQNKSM
# MC4R antagonist – blocks human MC4R cAMP signaling; P32245; MC4R-expressing cells, MTII-stimulated cAMP, LANCE TR-FRET; inhibition, % at 6.5 µM; 0.48% of 360,000 active;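 active means inhibition above its plate's cutoff, the mean of tested wells on that plate plus 3 SD, cut at about 29% in these data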;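 further: 0% = Melanotan II alone and 100% = Melanotan II plus saturating MCL0020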
#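 Assay system: U2OS cells stably expressing human melanocortin 4 receptor (MC4R) / Dosing: 6.5 µM / Timing: compound 30 min, challenge 1 h, detection 1 h / Measured by: Eu-cAMP/anti-cAMP TR-FRET, emission 671 nm / Replicates: singlicate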
# TLR4-MyD88 BLA – blocks binding of human TLR4 to MyD88; inhibition, % at 8.4 µM; 0.18% of 200,000 active; O00206+Q99836; HeLa CL3-4 TLR4/MyD88 BLA complementation, FRET ratio; in the data active means inhibition above about 25%;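 further: 0% = vehicle and 100% = reference inhibitor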
# MC4R barr agon – human MC4R agonism via beta-arrestin; P32245; U2OS MC4R beta-arrestin complementation, luminescence; percent of melanotan II response, DMSO zero; activation, % at 8.9 µM; 0.98% of 360,000 active;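 active means activation above a per-plate cutoff, the mean activation of sample wells on that plate plus 3 SD, cut at about 8% in these data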
# TLR9-MyD88 inh – inhibitors of human TLR9-MyD88 binding; Q9NR96+Q99836; CHO BLA complementation TLR9-MyD88, CCF4 FRET ratio; inhibition, % at 4.98 µM; 0.21% of 340,000 active; AID 504734;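 active means inhibition above the mean over all tested compounds plus 3 SD, cut at about 21% in these data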;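 further: 0% = DMSO only wells and 100% = clavulanate BLA inhibitor control wells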
# MIN6 prolif – MIN6 beta-cell proliferation induction. 0.29% of 330,000 active. proliferation, % at 10 µM. MIN6 cells proliferation, ATPlite luminescence, 48 h; cells starved in 0.2% serum; 100% = growth in 10% serum;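 active means compounds whose signal lies at least 3.5 SD above the mean of all wells on their plate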;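 further: 0% = DMSO-treated cells in low-serum medium and 100% = 10% serum control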
# TLR9-MyD88 conf – TLR9-MyD88 interaction inhibition, confirmation; shares compounds with TLR9-MyD88 inh; CHO TLR9/MyD88 BLA complementation, CCF4 FRET ratio; inhibition, % at 4.98 µM; 51% of 680 active; AID 540250;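 active means mean inhibition across three repeats above about 21% taken from the earlier screen, limit read from the data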;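 further: blue over green emission ratio reports constitutive TLR9 MyD88 association via BLA complementation; 0% = DMSO vehicle wells and 100% = clavulanate BLA inhibitor wells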
# BLA counter-1 – beta-lactamase reporter inhibition, counter-screen artifact. shares compounds with TLR9-MyD88 inh. CHO-BLA cells, CCF4 FRET ratio, BLA reporter. inhibition, % at 4.98 µM. 7% of 680 active;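 active means mean inhibition above a 50% cutoff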;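 further: counterscreen of TLR9-MyD88 hits on CMV-driven BLA in CHO-K1 cells; 0% = DMSO alone and 100% = clavulanate blocking BLA; higher means less blue over green ratio so more BLA blockade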
# TLR9 CHO cytotox – CHO cell toxicity counter-screen for TLR9-MyD88 inhibitors; 39% of 680 active; AID 588336; shares compounds with TLR9-MyD88 inh; TLR9-MyD88 CHO cells cytotoxicity, luminescence; inhibition, % at 4.98 µM; in the data active means inhibition above about 11%
# cAMP nonselect – U2OS forskolin cAMP inhibition counter-screen; shares compounds with MC4R antagonist; parental U2OS, LANCE TR-FRET; inhibition, % at 6.5 µM; 26% of 1,600 active;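 active means mean inhibition over triplicates above the low-control well mean plus 3 SD, set per campaign, cut at about 13% in these data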;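 further: signal is single emission at 671 nm which falls as cellular cAMP rises; 0% = forskolin-stimulated wells and 100% = buffer without forskolin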
# MC4R antag conf – human MC4R cAMP antagonism confirmation. shares compounds with MC4R antagonist. MC4R-expressing cells, MTII-stimulated cAMP, TR-FRET. inhibition, % at 6.5 µM. 27% of 1,600 active; in the data active means inhibition above about 29%;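 further: 0% = agonist stimulated wells alone and 100% = agonist stimulated wells plus saturating reference antagonist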
# NOD2 RIPK2 conf – confirmation of human NOD2-RIPK2 interaction inhibitors. shares compounds with NOD2-RIPK2 inh. CHO cells, NOD2-RIPK2 BLA complementation, CCF4 FRET. inhibition, % at 4.98 µM. 70% of 1,200 active. AID 624370;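 active means mean inhibition across replicates above a set limit taken from the earlier primary screen, cut at about 21% in these data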;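 further: 0% = DMSO-only wells and the high end = clavulanate BLA-blocked wells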
# BLA counter-2 – NOD2-RIPK2 counterscreen BLA reporter activity; shares compounds with NOD2-RIPK2 inh; CHO BLA reporter, CCF4 FRET ratio; inhibition, % at 4.98 µM; 57% of 1,200 active; AID 624371;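 active means mean inhibition above the low-control mean inhibition plus three low-control SD, cut at about 11% in these data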;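 further: 0% = DMSO only wells and 100% = clavulanate high control wells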
# The depositor's hits bear a star; . = not tested or not shown. Shown are actives, neighbours in structure and some others; about 2.1% of the full set was active somewhere.
SMILES,NOD2-RIPK2 inh,MC4R antagonist,TLR4-MyD88 BLA,MC4R barr agon,TLR9-MyD88 inh,MIN6 prolif,TLR9-MyD88 conf,BLA counter-1,TLR9 CHO cytotox,NOD2 RIPK2 conf,BLA counter-2,others
CCCC(=O)N(Cc1cc2cc(OC)ccc2[nH]c1=O)c1ccccc1OC,-9,7,.,-2,-11,.,.,.,.,.,.,
CCOC(=O)c1c(NC(C)=O)sc2c1CCC(C=O)=C2Sc1ccccc1,35*,-12,20,-2,22*,-4,18,3,37*,67*,20*,
CCC1CCCCN1S(=O)(=O)c1ccc(NC(=O)c2nc(S(C)(=O)=O)ncc2Cl)cc1 (centres undefined),96*,83*,.,-4,53*,-8,47*,31,98*,94*,48*,cAMP nonselect=11;MC4R antag conf=66*
CCn1nc(C)cc1-c1nnc(Sc2ncc([N+](=O)[O-])s2)n1C,78*,46*,.,-3,29*,-5,42*,-1,101*,85*,19*,cAMP nonselect=28*;MC4R antag conf=58*
O=C(/C=C/c1cccs1)Nc1ccc([N+](=O)[O-])cc1,-8,-6,-10,-4,3,0,.,.,.,.,.,
O=C(CCN1C(=O)/C(=C/c2ccc(Cl)cc2)SC1=S)Nc1cccnc1,-1,-1,.,-3,4,1,.,.,.,.,.,
CS(=O)(=O)c1ncc(Cl)c(C(=O)Nc2ccc3ccccc3c2)n1,79*,-12,15,-5,45*,.,51*,31,99*,72*,41*,
COc1cc(C2CC(c3c(C)cc(C)[nH]c3=O)=NN2c2ccccc2F)cc(OC)c1OC (centres undefined),41*,10,.,-1,23*,2,17,18,4,35*,47*,
OCCCc1nc2n(n1)C(c1ccccc1)C=C(c1ccc(F)cc1)N2 (centres undefined),51*,-2,5,-1,39*,-1,21*,24,3,40*,45*,
O=c1oc2ccccc2c(Cl)c1CN1CCCCC1,40*,-6,-7,-1,23*,-6,75*,17,96*,95*,14*,
Cn1c(=O)[nH]c(=O)c2c1nc([N+](=O)[O-])n2Cc1ccccc1,59*,-7,.,1,22*,-4,26*,10,99*,31*,7,
O=[N+]([O-])c1c(Nc2ccc(O)cc2)cc(Cl)c2nonc12,122*,-43,.,-7,49*,-5,60*,-17,97*,120*,25*,
COC(=O)c1cn[nH]c1NC(=S)Nc1ccc(C)cc1Cl,50*,-1,-8,-2,23*,2,8,4,4,27*,12*,
COc1cc(NS(=O)(=O)c2ccc(C)cc2)c2ncccc2c1,51*,-17,22,-4,22*,-6,18,10,102*,45*,11*,
Cc1noc2ncnc(Sc3c(Cl)cccc3Cl)c12,37*,3,10,0,23*,-5,22*,6,8,34*,-13,
CC(C)[C@H](NS(=O)(=O)c1ccccc1)C(=O)OCC(=O)Nc1ccccc1Sc1ccccc1,-11,10,-16,2,-2,-6,.,.,.,.,.,
CC(=O)c1cccc(NC(=O)c2ccc3ccccc3c2)c1,5,4,.,0,1,-3,.,.,.,.,.,
COc1ccc(NC(=O)C2(C)CCN2Cc2csc3ccccc23)cc1OC (centres undefined),8,-5,.,-2,.,.,.,.,.,.,.,
O=c1c2c([N+](=O)[O-])cc([N+](=O)[O-])cc2sn1Cc1ccccc1,26*,10,.,-2,32*,-5,20,5,95*,12,9,
Nc1cccc2c1C(=O)N(CCOc1ccccc1F)C2=O,33*,19,.,2,27*,-2,17,22,-4,38*,49*,
COc1cccc(CN2C(=O)c3cccc(N)c3C2=O)c1,36*,3,23,2,28*,-1,11,17,-2,38*,47*,
CCCCNc1ccc2c3c(cccc13)C(=O)N(CCCC)C2=O,63*,14,.,3,67*,.,50*,49,11*,77*,79*,
C=CCn1c(SCc2c(C)noc2C)nc2sc(C)c(C)c2c1=O,6,0,-3,2,-10,-5,.,.,.,.,.,
COC(=O)c1scc2c(=O)cc(C(F)(F)F)[nH]c12,72*,3,.,0,63*,1,50*,55*,-2,74*,78*,
COc1cccc(-c2nc(-c3cccs3)no2)c1,6,2,.,1,3,1,.,.,.,.,.,
O=C(O)COc1ccc(/C=C/C(=O)c2ccc3ccccc3c2)cc1,-6,-6,.,-3,0,-3,.,.,.,.,.,
N#C/C(=C/c1ccc(N2CCCCCC2)o1)c1ccc(Cl)cc1,39*,19,21,2,24*,-6,9,9,84*,28*,14*,

# Compound activity: PubChem BioAssay, several laboratories
